Data published in ChEMBL document CHEMBL2384974, “Discovery and synthesis of novel 4-aminopyrrolopyrimidine Tie-2 kinase inhibitors for the treatment of solid tumors” (Bioorg Med Chem Lett, 2013).
Values after ≈ are worked out from the molar mass of the structure shown. Active and inactive are the calls of the source. The calls are words filed in the database; no cut-off is given here.

Tests used:
[1] = target: Epidermal growth factor receptor (Homo sapiens, UniProt P04626+P00533+Q15303+P21860); assay: Inhibition of human EGFR extracellular domain/TIE2 intracellular domain transfected in mouse NIH/3T3 cells assessed as phosphotyrosine level preincubated for 60 mins followed by EGF stimulation by DELFIA assay; format: cell-based; conditions: nih3t3
How it was run: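 NIH/3T3 fibroblasts stably transfected with a chimera of human EGFR extracellular domain and human Tie-2 intracellular domain. Cells were exposed to compound for 60 min, stimulated with EGF, then fixed. Phosphotyrosine was read with an Eu-labeled antibody by DELFIA. In washout runs, medium was replaced with fresh medium and cells were stimulated at set times.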

[2] = target: T1, Angiopoietin-1 receptor (Homo sapiens, UniProt Q02763); assay: Inhibition of GST-fused TIE2 (unknown origin) using poly[Glu:Tyr] as substrate assessed as phosphotyrosine level by ELISA
How it was run: (§1)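 ELISA on poly-Glu-Tyr-coated plates using a GST-Tie-2 kinase fusion protein and 100 µM ATP. Phosphorylated product was detected with HRP-conjugated anti-phosphotyrosine monoclonal antibody (PY20). For reversibility, enzyme was preincubated with compound for 15 min before ATP was added. Kinetics were run with titrated ATP.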

[3] = Metabolic stability in rat liver microsomes assessed as hepatic extraction ratio; format: ADME, Microsome; conditions: read-out: ERH
[4] = Efflux ratio of permeability across basolateral to apical side over apical to basolateral side in human Caco2 cells expressing p-gp; format: ADME, cell-based; conditions: Caco-2
[5] = Permeability across apical to basolateral side in human Caco2 cells expressing p-gp; format: ADME, cell-based; conditions: Caco-2, read-out: permeability
[6] = target: Platelet-derived growth factor receptor beta (Homo sapiens, UniProt P09619); assay: Inhibition of PDGFR (unknown origin)
[7] = target: Vascular endothelial growth factor receptor 2 (Homo sapiens, UniProt P35968); assay: Inhibition of KDR (unknown origin)
[8] = target: Tyrosine-protein kinase Lck (Homo sapiens, UniProt P06239); assay: Inhibition of LCK (unknown origin)
[9] = target: T1, Angiopoietin-1 receptor; assay: Inhibition of TIE2 (unknown origin); how it was run: as §1
[10] = target: Proto-oncogene tyrosine-protein kinase Src (Homo sapiens, UniProt P12931); assay: Inhibition of SRC (unknown origin)
[11] = tested on: C6; assay: Antitumor activity against rat C6 cells lacking human TIE2 xenografted in mouse assessed as tumor growth inhibition at 10 mg/kg, po qd after 10 days relative to control; format: functional; conditions: C6, 240 h, read-out: TGI
How it was run: (§2)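 Oral dosing once or twice daily at 10 or 33 mg/kg for 10 days in the C6 rat glioblastoma xenograft model. The C6 line was uninfected parental cells without human Tie-2. Read-out was percent tumor growth inhibition.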

[12] = Permeability across basolateral to apical side in human Caco2 cells expressing p-gp; format: ADME, cell-based; conditions: Caco-2, read-out: permeability
[13] = species on record: Homo sapiens; assay: Inhibition of IKr (unknown origin)
[14] = Cmax in Sprague-Dawley rat at 4.2 mg/kg, po; format: ADME, organism-based; parameters: dose 4.2 mg/kg, route oral; conditions: in vivo
How it was run: (§3)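 Ultrafasted Sprague–Dawley rats given 4.2 mg/kg as an oral suspension. Cmax, Tmax, hepatic extraction (Eh) and oral bioavailability were derived from systemic plasma levels.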

[15] = Inhibition of cytochrome P450 (unknown origin); format: ADME, Homo sapiens
[16] = Volume of distribution at steady state in Sprague-Dawley rat at 0.164 mg/kg, iv; format: ADME, organism-based; parameters: dose 0.164 mg/kg, route intravenous; conditions: in vivo, read-out: Vdss
How it was run: (§4)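 Male Sprague–Dawley rats, fed, given a single 0.164 mg/kg IV dose. Clearance, steady-state volume of distribution and half-life were derived from plasma levels.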

[17] = target: Fibroblast growth factor receptor (Homo sapiens, UniProt P22607+P11362+P22455+P21802); assay: Inhibition of FGFR (unknown origin); format: protein assay
[18] = target: Epidermal growth factor receptor (Homo sapiens, UniProt P00533); assay: Inhibition of EGFR (unknown origin)
[19] = Mutagenic activity in micronucleus (unknown origin); format: ADME
[20] = target: Voltage-gated inwardly rectifying potassium channel KCNH2 (Homo sapiens, UniProt Q12809); assay: Inhibition of human ERG
[21] = tested on: C6; assay: Antitumor activity against rat C6 cells lacking human TIE2 xenografted in mouse assessed as tumor growth inhibition at 33 mg/kg, po qd after 10 days relative to control; format: functional; conditions: C6, 240 h, read-out: TGI; how it was run: as §2
[22] = tested on: Mus musculus; assay: Inhibition of human TIE2 phosphorylation expressed in rat C6 cells xenografted in po dosed mouse; format: functional, organism-based
How it was run: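 Ex vivo assay in C6 rat glioblastoma clones overexpressing human Tie-2 from a retroviral construct, after a single oral dose. Frozen tumors were homogenized in lysis buffer and lysates captured on antibody-coated plates, with HRP-labeled antibody detection. Plasma and tumor drug levels were measured by LC–MS.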

[23] = tested on: C6; assay: Antitumor activity against rat C6 cells lacking human TIE2 xenografted in mouse assessed as tumor growth inhibition at 10 mg/kg, po bid after 10 days relative to control; format: functional; conditions: C6, 240 h, read-out: TGI; how it was run: as §2
[24] = tested on: Salmonella typhimurium; assay: Mutagenic activity in Salmonella typhimurium by Ames assay; format: toxicity, organism-based; conditions: salmonella enterica subsp. enterica serovar typhimurium
[25] = Clearance in Sprague-Dawley rat at 0.164 mg/kg, iv; format: ADME, organism-based; parameters: dose 0.164 mg/kg, route intravenous; conditions: in vivo; how it was run: as §4
[26] = tested on: C6; assay: Antitumor activity against rat C6 cells lacking human TIE2 xenografted in mouse assessed as tumor growth inhibition at 33 mg/kg, po bid after 10 days; format: functional, organism-based; parameters: dose 33 mg/kg; how it was run: as §2
[27] = Oral bioavailability in Sprague-Dawley rat at 4.2 mg/kg; format: ADME, organism-based; conditions: in vivo; how it was run: as §3
[28] = Metabolic stability in human liver microsomes assessed as hepatic extraction ratio; format: ADME, Microsome; conditions: read-out: ERH
[29] = Tmax in Sprague-Dawley rat at 4.2 mg/kg, po; format: ADME, organism-based; parameters: dose 4.2 mg/kg, route oral; conditions: in vivo; how it was run: as §3
[30] = Half life in Sprague-Dawley rat at 0.164 mg/kg, iv; format: ADME, organism-based; parameters: dose 0.164 mg/kg, route intravenous; conditions: in vivo; how it was run: as §4
[31] = Solubility of the compound; format: physicochemical
[32] = tested on: Mus musculus; assay: Toxicity in mouse xenografted with rat C6 cells lacking human TIE2 assessed as body weight loss at 10 to 33 mg/kg, po after 10 days; format: organism-based; parameters: dose 10-33 mg/kg, route oral; conditions: in vivo, 240 h
[33] = tested on: Rattus norvegicus; assay: Metabolic stability in Sprague-Dawley rat assessed as hepatic extraction at 4.2 mg/kg, po; format: ADME, organism-based; parameters: dose 4.2 mg/kg, route oral; conditions: in vivo; how it was run: as §3

Vascular endothelial growth factor receptor 2, sequence (P35968 whole entry): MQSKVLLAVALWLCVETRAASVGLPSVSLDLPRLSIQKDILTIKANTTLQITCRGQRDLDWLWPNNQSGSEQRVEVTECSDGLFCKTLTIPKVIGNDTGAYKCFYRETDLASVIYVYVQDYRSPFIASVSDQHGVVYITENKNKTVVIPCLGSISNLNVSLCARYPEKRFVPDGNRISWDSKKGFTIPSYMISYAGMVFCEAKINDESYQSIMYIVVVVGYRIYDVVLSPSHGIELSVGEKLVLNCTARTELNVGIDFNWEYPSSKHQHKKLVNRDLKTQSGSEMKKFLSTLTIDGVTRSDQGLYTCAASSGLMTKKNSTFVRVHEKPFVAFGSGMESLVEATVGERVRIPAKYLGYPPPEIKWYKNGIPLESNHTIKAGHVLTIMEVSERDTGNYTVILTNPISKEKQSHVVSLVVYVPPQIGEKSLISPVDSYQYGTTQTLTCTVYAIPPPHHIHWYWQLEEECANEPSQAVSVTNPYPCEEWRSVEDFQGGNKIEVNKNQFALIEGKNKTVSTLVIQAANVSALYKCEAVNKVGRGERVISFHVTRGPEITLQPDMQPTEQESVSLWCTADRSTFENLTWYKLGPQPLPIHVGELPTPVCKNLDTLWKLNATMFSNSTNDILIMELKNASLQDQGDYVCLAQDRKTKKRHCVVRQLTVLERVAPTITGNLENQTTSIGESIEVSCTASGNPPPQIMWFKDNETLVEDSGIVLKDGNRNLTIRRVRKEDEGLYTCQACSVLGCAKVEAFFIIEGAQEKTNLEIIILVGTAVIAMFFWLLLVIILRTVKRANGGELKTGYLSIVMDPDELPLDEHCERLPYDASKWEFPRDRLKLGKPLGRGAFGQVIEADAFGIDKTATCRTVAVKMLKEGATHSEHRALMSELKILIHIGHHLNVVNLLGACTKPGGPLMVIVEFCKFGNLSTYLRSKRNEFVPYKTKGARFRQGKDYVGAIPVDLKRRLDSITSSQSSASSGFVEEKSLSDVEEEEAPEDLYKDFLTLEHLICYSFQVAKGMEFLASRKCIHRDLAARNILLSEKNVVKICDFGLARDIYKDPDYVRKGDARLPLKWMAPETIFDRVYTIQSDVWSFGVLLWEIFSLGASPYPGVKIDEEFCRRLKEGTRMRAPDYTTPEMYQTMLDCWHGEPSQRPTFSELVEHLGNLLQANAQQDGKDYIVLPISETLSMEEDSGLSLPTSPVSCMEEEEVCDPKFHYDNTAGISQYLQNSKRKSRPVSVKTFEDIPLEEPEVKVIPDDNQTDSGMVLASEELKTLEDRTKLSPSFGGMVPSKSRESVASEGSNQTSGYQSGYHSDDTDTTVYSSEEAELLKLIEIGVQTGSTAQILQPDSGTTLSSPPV
T1 sequence (Q02763 whole entry, the tested form may be a part): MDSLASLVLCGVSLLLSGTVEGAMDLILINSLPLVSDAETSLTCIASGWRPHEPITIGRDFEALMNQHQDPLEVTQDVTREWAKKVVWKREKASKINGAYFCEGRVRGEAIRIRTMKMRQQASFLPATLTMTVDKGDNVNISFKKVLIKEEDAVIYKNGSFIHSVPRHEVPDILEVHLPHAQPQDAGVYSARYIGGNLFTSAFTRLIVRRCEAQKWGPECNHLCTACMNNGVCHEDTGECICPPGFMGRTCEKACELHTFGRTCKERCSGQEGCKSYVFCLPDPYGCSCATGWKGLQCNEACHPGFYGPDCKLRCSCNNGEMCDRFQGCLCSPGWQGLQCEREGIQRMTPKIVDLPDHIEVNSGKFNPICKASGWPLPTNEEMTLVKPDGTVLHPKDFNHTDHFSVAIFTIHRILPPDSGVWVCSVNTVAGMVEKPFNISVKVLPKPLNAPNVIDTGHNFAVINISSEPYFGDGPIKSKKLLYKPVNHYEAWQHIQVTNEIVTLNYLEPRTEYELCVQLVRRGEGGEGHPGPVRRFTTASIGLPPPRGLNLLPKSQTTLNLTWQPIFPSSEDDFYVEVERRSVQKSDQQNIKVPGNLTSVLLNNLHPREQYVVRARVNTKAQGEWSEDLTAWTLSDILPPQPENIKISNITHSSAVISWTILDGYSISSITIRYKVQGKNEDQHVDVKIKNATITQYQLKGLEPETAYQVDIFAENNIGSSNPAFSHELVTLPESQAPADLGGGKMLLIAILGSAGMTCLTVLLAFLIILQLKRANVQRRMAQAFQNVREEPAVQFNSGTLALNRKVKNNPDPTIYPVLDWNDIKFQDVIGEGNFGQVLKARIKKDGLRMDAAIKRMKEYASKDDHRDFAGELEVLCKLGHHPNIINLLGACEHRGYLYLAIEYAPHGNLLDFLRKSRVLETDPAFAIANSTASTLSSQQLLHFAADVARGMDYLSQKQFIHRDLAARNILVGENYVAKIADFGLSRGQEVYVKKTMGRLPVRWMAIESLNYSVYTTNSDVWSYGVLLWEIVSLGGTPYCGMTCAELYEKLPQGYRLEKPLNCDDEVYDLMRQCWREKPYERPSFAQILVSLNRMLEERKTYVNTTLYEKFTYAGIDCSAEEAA
Platelet-derived growth factor receptor beta, sequence (P09619 whole entry): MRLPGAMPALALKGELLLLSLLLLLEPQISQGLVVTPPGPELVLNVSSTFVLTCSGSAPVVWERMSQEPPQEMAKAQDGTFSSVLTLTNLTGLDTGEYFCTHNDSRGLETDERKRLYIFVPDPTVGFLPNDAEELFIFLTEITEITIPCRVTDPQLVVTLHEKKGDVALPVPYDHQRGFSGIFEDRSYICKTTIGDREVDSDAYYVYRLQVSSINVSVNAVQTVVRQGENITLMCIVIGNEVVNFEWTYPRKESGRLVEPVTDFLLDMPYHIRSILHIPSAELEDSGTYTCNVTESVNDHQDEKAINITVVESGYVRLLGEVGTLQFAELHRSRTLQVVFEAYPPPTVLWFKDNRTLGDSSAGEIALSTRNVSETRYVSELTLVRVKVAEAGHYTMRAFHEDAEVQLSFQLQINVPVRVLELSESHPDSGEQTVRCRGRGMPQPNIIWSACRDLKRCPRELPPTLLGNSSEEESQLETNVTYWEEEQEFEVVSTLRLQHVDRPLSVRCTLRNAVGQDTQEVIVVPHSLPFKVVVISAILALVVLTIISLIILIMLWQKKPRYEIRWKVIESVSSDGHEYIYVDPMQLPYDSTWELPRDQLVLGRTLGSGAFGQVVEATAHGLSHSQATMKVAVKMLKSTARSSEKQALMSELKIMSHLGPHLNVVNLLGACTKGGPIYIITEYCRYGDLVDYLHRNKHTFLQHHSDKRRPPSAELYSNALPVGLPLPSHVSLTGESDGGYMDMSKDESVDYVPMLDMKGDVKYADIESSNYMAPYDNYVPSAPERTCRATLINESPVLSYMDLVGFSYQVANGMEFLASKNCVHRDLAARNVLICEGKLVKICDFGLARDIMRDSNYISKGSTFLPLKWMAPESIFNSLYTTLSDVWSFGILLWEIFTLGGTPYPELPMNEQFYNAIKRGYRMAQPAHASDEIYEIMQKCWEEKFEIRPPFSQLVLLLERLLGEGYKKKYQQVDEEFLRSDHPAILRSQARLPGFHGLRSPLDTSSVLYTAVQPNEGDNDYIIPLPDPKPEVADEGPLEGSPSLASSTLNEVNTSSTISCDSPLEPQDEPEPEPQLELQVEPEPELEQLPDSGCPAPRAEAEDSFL
Proto-oncogene tyrosine-protein kinase Src, sequence (P12931 2-536 limits assumed): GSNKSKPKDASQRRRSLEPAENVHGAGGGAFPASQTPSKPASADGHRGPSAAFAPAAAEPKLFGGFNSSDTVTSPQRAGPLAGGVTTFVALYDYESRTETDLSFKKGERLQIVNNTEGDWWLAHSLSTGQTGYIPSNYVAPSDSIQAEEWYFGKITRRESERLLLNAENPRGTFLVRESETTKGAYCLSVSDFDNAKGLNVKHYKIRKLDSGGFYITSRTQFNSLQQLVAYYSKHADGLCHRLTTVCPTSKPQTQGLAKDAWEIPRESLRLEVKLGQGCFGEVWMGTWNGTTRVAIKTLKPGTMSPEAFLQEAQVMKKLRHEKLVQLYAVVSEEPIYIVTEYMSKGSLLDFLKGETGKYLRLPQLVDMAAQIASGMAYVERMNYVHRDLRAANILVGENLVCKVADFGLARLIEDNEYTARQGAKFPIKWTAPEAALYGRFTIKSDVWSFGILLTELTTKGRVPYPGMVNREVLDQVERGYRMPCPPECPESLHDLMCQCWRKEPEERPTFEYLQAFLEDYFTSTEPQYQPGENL
Tyrosine-protein kinase Lck, sequence (P06239 whole entry): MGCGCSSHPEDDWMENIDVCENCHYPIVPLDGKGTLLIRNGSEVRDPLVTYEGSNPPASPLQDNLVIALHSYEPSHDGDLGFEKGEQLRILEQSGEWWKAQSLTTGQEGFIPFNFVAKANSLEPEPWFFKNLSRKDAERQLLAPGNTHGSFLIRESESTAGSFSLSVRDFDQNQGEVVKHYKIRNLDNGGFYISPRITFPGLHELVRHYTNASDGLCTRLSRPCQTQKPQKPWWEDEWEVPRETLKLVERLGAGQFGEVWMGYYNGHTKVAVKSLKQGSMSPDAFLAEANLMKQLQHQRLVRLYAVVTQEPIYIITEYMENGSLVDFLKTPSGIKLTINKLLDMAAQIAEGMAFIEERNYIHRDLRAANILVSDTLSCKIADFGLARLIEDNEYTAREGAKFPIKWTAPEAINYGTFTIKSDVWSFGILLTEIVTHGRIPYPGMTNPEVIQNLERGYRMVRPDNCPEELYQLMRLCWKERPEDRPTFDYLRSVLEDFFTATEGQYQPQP

Nc1ncnc2c1c(C(=O)c1ccc(NS(=O)(=O)c3c(F)cccc3F)cc1)cn2C1CCCC1 showed an IC50 [1] of 769 nM and an IC50 [2] of 745 nM.

Nc1ncnc2c1c(-c1nc3ccc(NC(=O)Nc4c(F)cccc4F)cc3[nH]1)cn2C1CCCC1 showed a hepatic extraction ratio [3] of 0.9, an IC50 [1] of 112 nM and an IC50 [2] of 241 nM. For the same compound, the efflux ratio [4] was 3.2.

Compound COc1ccc(C)cc1NC(=O)Nc1cccc(C(=O)c2cn(C3CCCC3)c3ncnc(N)c23)c1 has a hepatic extraction ratio [3] of 0.69, an IC50 [1] of 0.69 nM and an IC50 [2] of 8.8 nM. For the same compound, the efflux ratio [4] was 9.4.

Nc1ncnc2c1c(C(=O)c1cccc(NC(=O)Nc3ccc(Cl)cc3Cl)c1)cn2C1CCCC1 gave an IC50 [1] of 1.2 nM and an efflux ratio [4] of 1.9.

Work on Nc1ncnc2c1c(C(=O)c1cccc(NS(=O)(=O)c3c(F)cccc3F)c1)cn2C1CCCC1 yielded an IC50 [1] of 253 nM, an IC50 [2] of 423 nM and an efflux ratio [4] of 4.7.

In the case of Nc1ncnc2c1c(Cc1cccc(NS(=O)(=O)c3c(F)cccc3F)c1)cn2C1CCCC1, the IC50 [2] is reported as > 10000 nM.

For Nc1ncnc2c1c(C(=O)c1cccc(NC(=O)Nc3c(F)cccc3F)c1)cn2C1CCCC1, the hepatic extraction ratio [3] was 0.83, the Papp A→B [5] was 7.7 ×10⁻⁶ cm/s and the IC50 [6] was > 5000 nM. The IC50 [7] was 3100 nM, the IC50 [1] was 67 nM and the IC50 [2] was 361 nM. It also gave an efflux ratio [4] of 3.5.

With COc1cc(-c2cn([C@H]3CC[C@H](N4CCN(C)CC4)CC3)c3ncnc(N)c23)ccc1NS(=O)(=O)c1ccccc1 the IC50 [8] was > 3000 nM, the IC50 [7] was > 3000 nM and the IC50 [9] was 137 nM. For the same compound, the IC50 [10] was > 3000 nM.

CC(C)n1cc(C(=O)c2cccc(NC(=O)Nc3ccc(Cl)cc3)c2)c2c(N)ncnc21 gave a hepatic extraction ratio [3] of 0.52, an inhibition in vivo at 10 mg/kg [11] of 40% and a Papp B→A [12] of 9.5 ×10⁻⁶ cm/s. For the same compound, the IC20 [13] was 1000 nM, the Cmax [14] was 1720 ng/mL and the IC50 [15] was > 3000 nM. The Vd [16] was 0.9 L/kg, the IC50 [17] was > 10000 nM and the IC50 [18] was > 10000 nM. For the same compound, the Activity [19] was “Toxic”, the IC50 [6] was 1400 nM and the “inhibition (INH)” value [20] was “Active”. The inhibition in vivo at 33 mg/kg [21] was 60%, the inhibition [22] was “Active” and the IC50 [7] was > 10000 nM. The inhibition in vivo at 10 mg/kg [23] was 70%, the Activity [24] was “Non-toxic” and the clearance [25] was 38 mL/min/kg. The TGI [26] was “Active”, the bioavailability [27] was 100% and the hepatic extraction ratio [28] was 0.46. The efflux ratio [4] was 1.5, the Tmax [29] was 45 min and the half-life [30] was 24 min. For the same compound, the solubility [31] was 35 µg/mL (≈ 78 µM), the Activity [32] was “Non-toxic” and the Stability [33] was 27 mL/min/kg.

Nc1ncnc2c1c(-c1nc3ccc(NS(=O)(=O)c4c(F)cccc4F)cc3[nH]1)cn2C1CCCC1 gave a hepatic extraction ratio [3] of 0.69, an IC50 [1] of 518 nM and an IC50 [2] of 568 nM.

Nc1ncnc2c1c(C(=O)c1ccc(NC(=O)Nc3c(F)cccc3F)cc1)cn2C1CCCC1 showed an IC50 [1] of 254 nM and an IC50 [2] of 345 nM.

In the case of Cc1ccc(F)c(NC(=O)Nc2cccc(C(=O)c3cn(C4CCCC4)c4ncnc(N)c34)c2)c1, the hepatic extraction ratio [3] is reported as 0.8, the IC50 [1] is reported as 0.89 nM and the IC50 [2] is reported as 12 nM. For the same compound, the efflux ratio [4] was 9.2.

Work on Nc1ncnc2c1c(C(=O)c1cccc(NC(=O)Nc3ccc(Cl)cc3)c1)cn2C1CCCC1 yielded a hepatic extraction ratio [3] of 0.7, an IC50 [1] of 4.6 nM and an IC50 [2] of 45 nM. For the same compound, the efflux ratio [4] was 17.
